Activity calls are given as the source filed them. No cut-off for these calls is given here.
What was measured:
[1] = biological target: T1, Peroxisome proliferator-activated receptor gamma (Homo sapiens) (UniProt P37231); test: Activation of PPARgamma transfected in human MDA-MB-231 cells at 100 to 300 uM after 48 hrs by luciferase reporter gene assay; type: cell-based
T1 sequence (whole entry): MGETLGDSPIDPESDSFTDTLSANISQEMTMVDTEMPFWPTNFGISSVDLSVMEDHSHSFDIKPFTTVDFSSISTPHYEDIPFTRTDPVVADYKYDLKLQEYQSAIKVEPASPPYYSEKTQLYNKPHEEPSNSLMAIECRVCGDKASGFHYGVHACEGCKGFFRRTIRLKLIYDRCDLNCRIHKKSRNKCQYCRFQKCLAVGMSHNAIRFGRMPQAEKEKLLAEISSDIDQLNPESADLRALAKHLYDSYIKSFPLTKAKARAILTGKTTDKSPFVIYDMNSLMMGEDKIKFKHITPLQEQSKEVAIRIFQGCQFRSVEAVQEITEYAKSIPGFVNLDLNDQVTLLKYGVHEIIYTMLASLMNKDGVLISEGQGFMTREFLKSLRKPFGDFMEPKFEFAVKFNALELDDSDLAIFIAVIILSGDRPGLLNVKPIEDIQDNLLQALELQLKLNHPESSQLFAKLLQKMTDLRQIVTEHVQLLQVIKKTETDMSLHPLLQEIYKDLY
How it was run: (§1)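 MCF-7 or MDA-MB-231 cells grown in DMEM/F12 with 10% FCS at 37 °C, 5% CO2. Electroporated with pPPRE-aP2-tk-luc reporter (50 µg/mL) plus rat PPARγ construct pCMV-rPPARγ (10 µg/mL). Seeded 20,000 cells/well and left 20 h. Compound added in serum-free medium for 24 or 48 h. Cells lysed and luciferase read. Runs done in triplicate or quadruplicate.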

[2] = biological target: T1, Peroxisome proliferator-activated receptor gamma (Homo sapiens); test: Activation of PPARgamma transfected in human MCF7 cells at 100 to 300 uM after 48 hrs by luciferase reporter gene assay; type: cell-based; how it was run: as §1
[3] = biological target: T1, Peroxisome proliferator-activated receptor gamma (Homo sapiens); test: Activation of GAL4 fused human PPARgamma ligand binding domain transfected in african green monkey CV1 cells at 10 uM by CAT reporter assay; type: cell-based; details: CV-1
[4] = biological target: T2, Peroxisome proliferator-activated receptor gamma (Homo sapiens, UniProt P37231); test: Activation of PPARgamma transfected in human MCF7 cells by luciferase reporter gene assay; type: cell-based
T2 sequence (P37231 whole entry): T1 sequence (whole entry)

MCF7 [5] = test: Antiproliferative activity against human MCF7 cells by neutral red method; type: functional, cell-based
How it was run: (§2)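 MCF-7 cells plated as for the reporter assay (20,000/well, 20 h), then exposed 48 h to compound added in serum-free DMEM/F12. Viability read by neutral red uptake as absorbance at 540 nm, corrected at 630 nm. Triplicate, mean ± SD.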

T47D [6] = test: Induction of apoptosis in human T47D cells assessed as chromosome fragmentation at 10 uM after 16 hrs by fluorescent microscopy
[7] = biological target: T1, Peroxisome proliferator-activated receptor gamma (Homo sapiens); test: Activation of PPARgamma transfected in human MCF7 cells at 10 uM after 48 hrs by luciferase reporter gene assay; type: cell-based; how it was run: as §1
[8] = biological target: T1, Peroxisome proliferator-activated receptor gamma (Homo sapiens); test: Activation of PPARgamma transfected in human MCF7 cells at 10 uM by luciferase reporter gene assay; type: cell-based; how it was run: as §1
MCF7 [9] = test: Antiproliferative activity against human MCF7 cells at 10 uM after 48 hrs by neutral red method; type: functional; how it was run: as §2
[10] = Inhibition of HDAC by cell-free enzyme assay
MCF7 [11] = test: Antiproliferative activity against human MCF7 cells at 30 uM after 8 hrs by neutral red method; type: functional
How it was run: (§3)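 Short exposure: MCF-7 cells treated at 3, 10 or 30 µM for 1, 2, 4 or 8 h. Then washed twice with serum-free medium and grown 96 h in medium with 10% FCS, compound-free. Neutral red absorbance at 540 nm, corrected at 630 nm. Triplicate.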

MCF7 [12] = test: Induction of apoptosis in human MCF7 cells assessed as chromosome fragmentation at 10 uM after 16 hrs by fluorescent microscopy; type: functional, cell-based
How it was run: (§4)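 MCF-7 cells seeded at 80,000/well on coverslips and grown 16 h. Compound added (10 µM final) in an equal volume of serum-free medium; 30 nM taxol as control. After 4, 8 or 16 h, cells fixed in MeOH, washed in PBS and mounted in DAPI. Fragmented nuclei scored by fluorescence at 400×.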

NCI-H1299 = test: Activation of p21 promoter in human H1299 cells by reporter assay; type: functional, cell-based
MCF7 [13] = test: Antiproliferative activity against human MCF7 cells at 10 uM up to 8 hrs by neutral red method; type: functional, cell-based; how it was run: as §3
T47D [14] = test: Induction of apoptosis in human T47D cells assessed as chromosome fragmentation at 10 uM after 8 hrs by fluorescent microscopy
MCF7 [15] = test: Induction of apoptosis in human MCF7 cells assessed as chromosome fragmentation at 10 uM after 8 hrs by fluorescent microscopy; type: functional, cell-based; how it was run: as §4
MCF7 [16] = test: Induction of apoptosis in human MCF7 cells assessed as chromosome fragmentation at 30 uM by fluorescent microscopy; type: functional, cell-based; details: TDE = time-dependent effect

With `COc1ccc2c(c1)c(CC(=O)O)c(C)n2C(=O)c1ccc(Cl)cc1` the Activity [1] was “inactive” and the Activity [2] was “inactive”.

With `CC1(COc2ccc(CC3SC(=O)NC3=O)cc2)CCCCC1` (configuration not stated) the Activity [3] was “Active”.

In the case of `O=C(NCCSSCCNC(=O)/C(Cc1ccc(O)c(Br)c1)=N/O)/C(Cc1ccc(O)c(Br)c1)=N/O` [PSAMMAPLIN A], the EC50 [4] is reported as 5.7 µM, the IC50 (MCF7 [5]) is reported as 5 µM and the Activity (T47D [6]) is reported as “Active”. For the same compound, the Activity [7] was “Active”, the Activity [8] was “Active” and the Activity (MCF7 [9]) was 62%. The IC50 [10] was 0.0042 µM, the Activity (MCF7 [11]) was 36% and the Activity (MCF7 [12]) was “Active”. The AC50 (NCI-H1299) was 7.5 µM, the Activity (MCF7 [13]) was “inactive” and the Activity (T47D [14]) was “Active”. The Activity (MCF7 [15]) was “Active”.

With `CC(=O)O[C@H]1C(=O)[C@@]2(C)[C@H]([C@H](OC(=O)c3ccccc3)[C@]3(O)C[C@H](OC(=O)[C@H](O)[C@@H](NC(=O)c4ccccc4)c4ccccc4)C(C)=C1C3(C)C)[C@]1(OC(C)=O)CO[C@@H]1C[C@@H]2O` the Activity (MCF7 [16]) was “tde”.
